Compound activity as filed in PubChem BioAssay.
Neddyl block: cullin neddylation inhibition. P61081+Q13564. TR-FRET cullin neddylation, biochemical. 360,000 compounds, 0.58% hits. inhibition, % at 25 µM; in the data active means inhibition above about 36%
PfGluPho inh: PfG6PD (Plasmodium falciparum) enzyme inhibition. AID 504690. 350,000 compounds, 0.78% hits. PfGluPho enzyme, NADPH resazurin-diaphorase fluorescence. inhibition, % at 20 µM;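 active means inhibition reaching at least a set limit at 20 µM in the primary screen, cut at about 59% in these data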;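 further: 0% = DMSO wells with substrate and 100% = DMSO wells lacking glucose-6-phosphate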
PfM18AAP inh-1: PfM18AAP enzyme inhibition | recombinant PfM18AAP, H-Glu-NHMec fluorogenic cleavage | 290,000 compounds, 1.2% hits | AID 1822 | inhibition, % at 7.35 µM;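 active means inhibition above the campaign mean inhibition over all tested compounds plus 3 SD, cut at about 28% in these data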;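 further: 0% = plate median of test compound wells and 100% = 2 mM ZnCl2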
HKDC1 inhibitor: inhibitors of human hexokinase HKDC1 | Q2TB90 | recombinant HKDC1, G6PDH/diaphorase resazurin coupled fluorescence | inhibition, % at 20 µM | 340,000 compounds, 0.16% hits;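 active means inhibition above about 35% when tested at 20 µM, limit read from the data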;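 further: plate controls were DMSO wells with enzyme for no effect and DMSO wells lacking enzyme for full effect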
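Material: recombinant HKDC1 hexokinase; Amount: HKDC1 at 5 µg/mL; Medium: Tris pH 8.0 buffer with MgCl2, Tween-20, BSA, BME; Schedule: 90 min reaction incubation at room temperature, dark; Technique: coupled resazurin fluorescence, excitation 525 nm, emission 613 nm.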
PfM18AAP inh-2: confirmation of Plasmodium falciparum M18 aspartyl aminopeptidase inhibitors | 2,400 compounds, 28% hits | recombinant PfM18AAP, H-Glu-NHMec fluorogenic cleavage | inhibition, % at 7.35 µM | shares compounds with PfM18AAP inh-1;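 active means mean inhibition over replicate wells above the hit cutoff set for the earlier primary screen, cut at about 29% in these data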;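 further: 0% = median of test compound wells and 100% = 2 mM ZnCl2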
CTSL1 counter: Cathepsin L (human) inhibition, confirmation; shares compounds with PfM18AAP inh-1; inhibition, % at 5.96 µM; 2,400 tested, under 10 active; AID 2178; purified cathepsin L1, Z-Leu-Arg-MCA fluorescence;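 active means average inhibition across replicates above the hit cutoff set in the earlier primary screen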;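 further: 0% = median of test compound wells and 100% = Z-Phe-Ala-diazomethylketone 1 µM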
Target sequence (P07711 whole entry, looked up): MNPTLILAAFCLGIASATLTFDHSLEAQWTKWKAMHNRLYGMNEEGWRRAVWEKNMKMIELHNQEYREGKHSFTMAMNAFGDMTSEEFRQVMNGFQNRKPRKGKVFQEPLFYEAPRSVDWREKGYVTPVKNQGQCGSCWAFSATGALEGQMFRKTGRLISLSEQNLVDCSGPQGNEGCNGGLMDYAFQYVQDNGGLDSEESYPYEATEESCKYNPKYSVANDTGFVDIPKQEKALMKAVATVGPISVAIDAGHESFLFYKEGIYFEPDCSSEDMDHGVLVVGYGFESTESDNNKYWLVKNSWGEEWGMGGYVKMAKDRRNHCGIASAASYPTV
* marks the source's active call; other numbers are inactive results; i = inactive; / = no result given. Most compounds without a hit are left out; they make up all but 2.2% or so of the library.

SMILES	Neddyl block	PfGluPho inh	PfM18AAP inh-1	HKDC1 inhibitor	PfM18AAP inh-2	CTSL1 counter
Cc1nc(-c2ccc(O)c(O)c2)cs1	-1	28	94*	4	87*	-12
O=C(Cn1cc(C(F)(F)F)ccc1=O)N1CCc2ccccc2C1	11	8	/	-3	/	/
O=C(CSc1nc(-c2ccccc2)ns1)NCC1CCCO1 (stereo unspecified)	-7	22	35*	0	-21	2
O=Cc1ccc(O)c(O)c1	9	-27	48*	-4	31*	-1
O=C(Nc1ccc2c(c1)OCO2)NC1(C(F)(F)F)Oc2ccccc2O1	2	47	57*	6	18	0
CS(=O)(=O)c1ccc2c(c1)sc1nc(=O)c(/C=C3/C=CC(=O)C(O)=C3)c(N)n12	-51	-28	58*	28	62*	1
COc1cc(/C=C(\C#N)C(=O)c2c[nH]c3ccccc23)cc(OC)c1O	-11	29	36*	22	7	2
Oc1ccc(/C=N/n2c(COc3ccccc3)n[nH]c2=S)c(O)c1	13	41	33*	14	12	3
Cc1ccc(C(=O)n2cnnc2N)cc1	7	-2	41*	-2	47*	-3
COc1ccc(CC(=O)N2CCN(C(=O)Cc3ccc(OC)cc3)CC2)cc1	3	7	-1	-6	/	/
COc1ccc(-n2cc(C(=O)O)c3ccccc3c2=O)cc1	7	-11	-11	-3	/	/
O=C(CCCOc1ccc(Cl)cc1Cl)N/N=C/c1ccccc1O	30	34	16	-9	/	/
O=C(Cn1cncn1)c1ccccc1Br	1	5	39*	-1	15	-2
COc1ccc(/C=N/NS(=O)(=O)c2ccc(F)cc2)cc1COc1cc(F)ccc1[N+](=O)[O-]	-8	-18	65*	12	-44	4
O=C(O)C1CCN(C(=O)CCN2C(=O)S/C(=C\c3ccccc3)C2=O)CC1	-15	-12	37*	3	-45	8
CCOc1cc(C(=O)Nn2cnnc2)cc(OCC)c1OCC	6	-4	35*	-3	24	1
CCOc1ccc(NC(=O)CN(C)C(=O)C2CC(=O)N(Cc3ccco3)C2)cc1OCC (stereo unspecified)	12	8	/	-4	/	/
CN1CCC2(CC1)N=C(c1ccc(F)cc1)C(=S)N2C(=O)c1ccccc1	0	48	33*	6	-39	-2
CC(C)[C@H](NC(=O)[C@H]1N2C(=O)c3ccccc3C2SC1(C)C)C(=O)NCc1ccco1 (stereo partly specified)	2	9	-7	-2	/	/
CC(=O)N1CC[n+]2c(-c3ccc(Cl)cc3)csc21	-1	57	39*	-5	5	-10
CCCOc1ccc(/C=C2\SC(=S)N(CC3CCCO3)C2=O)cc1 (stereo unspecified)	-3	10	1	-7	/	/
CC1=CC(=O)C(C(C)C)=C/C1=N/OC(=O)c1cccc([N+](=O)[O-])c1	-20	25	2	-3	/	/
CN(C)/C=C/c1oc2ccc(O)cc2c1[N+](=O)[O-]	i	26	36*	4	-35	11
Cc1cc(C(=O)CSc2ncn[nH]2)c(C)n1-c1cccc(S(=O)(=O)N2CCOCC2)c1	0	7	46*	-7	24	5
Cc1nn(-c2ccccc2)c2nc(Cl)c(C(=O)O)cc12	/	-1	2	-9	/	/
SMILES	Neddyl block	PfGluPho inh	PfM18AAP inh-1	HKDC1 inhibitor	PfM18AAP inh-2	CTSL1 counter
O=C(NNc1nc2cc3c(cc2s1)OCO3)c1ccccc1	-4	49	48*	-2	24	-5
Oc1ccc(-c2csc(-c3ccccc3)n2)cc1O	-37	1	55*	4	60*	7
Cn1cnnc1SCC(=O)c1ccc(O)c(O)c1	-16	2	53*	-14	35*	3
O=C(NC1CC2CCCC(C1)N2C(=S)Nc1ccccc1)C1CC1 (stereo unspecified)	1	12	-6	-3	/	/
CCOc1ccc(S(=O)(=O)N(CC(=O)N/N=C/c2ccc(-c3ccc([N+](=O)[O-])cc3)o2)c2ccccc2)cc1	-6	22	6	22	/	/
Cc1cc(O)c2/c(=N\N)c(-c3csc(C)n3)coc2c1	-6	37	71*	-3	48*	-1
CCc1ccc(S(=O)(=O)Nc2ccc(-c3ccc4nnc(C)n4n3)cc2)s1	13	-6	/	15	/	/
CCN(CC)S(=O)(=O)c1ccc(C(=O)NCC2(N3CCOCC3)CCCCC2)cc1	22	15	/	-5	/	/
CC(C)CCNC(=S)Nc1ccccn1	2	29	33*	-1	6	2
CCc1cc(-c2n[nH]c(C)c2-c2nc3ccccc3s2)c(O)cc1OCC(=O)NN	-7	20	-7	-6	/	/
O=C(O)c1ccccc1N/N=C/C1=C(N2CCOCC2)C(=C\c2ccccc2)/CC1	35	-11	5	-8	/	/
COCCC(=O)N1CCC(Oc2ccc(C(=O)NCCC3=CCCCC3)cc2)CC1	-3	3	1	0	/	/
CC1(C)Cc2c(sc(NC(=O)/C=C/C(=O)O)c2C#N)CO1	7	5	-14	-5	/	/
COc1ccccc1Cc1nnc(NC(=O)C2CCN(C(=O)c3ccco3)CC2)s1	-1	31	42*	-4	-25	-2
CCCn1c(/N=C/c2ccccc2O)nc2ccccc21	3	12	-7	-2	/	/
Cc1nc2c(cc1C(=O)N/N=C/c1ccc(O)c(O)c1)c(=O)n(C)c(=O)n2C	-6	-9	62*	-8	68*	-1
O=C(NCC1CCCO1)NC1(C(F)(F)F)Oc2ccccc2O1 (stereo unspecified)	-4	0	37*	4	-16	1
CC(C)Cc1nc(N2CCN(C(=O)c3ccco3)CC2)c(C#N)c2c1CCCC2	24	-4	-8	-3	/	/
CC1(C)OC(C)(C)/C(=C/Nc2ccc(O)cc2)C1=O	-16	27	43*	20	-51	4
CN(C)c1ccc(CNc2ncn[nH]2)cc1	-3	-6	37*	1	-9	-1
O=[N+]([O-])c1cc2c(cc1/C=N\NS(=O)(=O)c1ccccc1)OCO2	-22	58	48*	1	4	-5
CN(C)/C=N/c1nc2nccc(-c3ccccc3)n2n1	/	1	6	5	/	/
COc1ccc(/C=C(\NC(=O)c2ccco2)C(=O)NCc2ccco2)cc1	-16	0	5	-5	/	/
COc1ccccc1C(=O)C1CCCN(C(=O)c2cccc(Cn3cccn3)c2)C1 (stereo unspecified)	2	5	1	5	/	/
Cc1ccccc1-c1cc2c(c3c1ccn3C)C1CCC2O1 (stereo unspecified)	24	/	/	/	/	/
CC(C)(C)c1ccc(NNC(=O)C2CCC2)cc1	8	13	40*	0	-20	4
COc1cccc(NC(=O)[C@H](NC(=O)[C@@H]2Cc3ccccc3CN2)c2ccccc2)c1	0	16	2	3	/	/
CC(OC(=O)C1CCN(S(=O)(=O)c2ccc(F)cc2)CC1)C(=O)NC1CCCCC1C (stereo unspecified)	-2	1	/	-4	/	/
O=C(Nn1c(O)c(C=C2N=c3ccccc3=N2)sc1=S)c1ccccc1	1	-6	56*	13	-4	-2
